Experimental data taken from ChEMBL document CHEMBL4706726, “Glucosamine and Its Analogues as Modulators of Amyloid-β Toxicity” (ACS Med Chem Lett, 2021).
Calls of active or inactive are those of the source. The calls are words filed in the database; no cut-off is given here.

Experiments:
[1] = molecular target: Amyloid-beta precursor protein (Homo sapiens) (UniProt P05067); test: Modulation of human amyloid beta (1 to 42) supramolecular assembly assessed as elongation of amyloid beta42 fibrils at <50 mM measured for 10 days by ThT dye based fluorescence spectrophotometry; details: filed as modulator, dose mM <50, time 10.0 day
Outline: (§1)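 Aβ42 aggregation kinetics followed for 10 days by thioflavin-T fluorescence, which reports parallel β-sheets. Each monosaccharide tested at several concentrations from 250 μM up to 50 mM.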

[2] = molecular target: Amyloid-beta precursor protein (Homo sapiens) (UniProt P05067); test: Modulation of human amyloid beta (1 to 42) supramolecular assembly assessed as elongation of amyloidbeta42 fibrils at 50 mM measured for 10 days by ThT dye based fluorescence spectrophotometry; details: time 10.0 day; outline: as §1
[3] = molecular target: Amyloid-beta precursor protein (Homo sapiens) (UniProt P05067); test: Modulation of human amyloid beta (1 to 42) supramolecular organization assessed as reduction in 6E10 epitope binding site structure at 1 mM measured for 1 to 5 days by Western blot analysis; details: filed as modulator, time 1-5 day
Outline: (§2)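 Aβ42 (25 μM) incubated with monosaccharide (1 mM) for 1 or 5 days; assemblies detected by Western blot with antibody 6E10 and quantified by relative densitometry against Aβ42 alone; error bars SD.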

[4] = molecular target: Amyloid-beta precursor protein (Homo sapiens) (UniProt P05067); test: Modulation of human amyloid beta (1 to 42) supramolecular organization assessed as reduction in antiparallel beta-sheets characteristic of cytotoxic Abeta42 aggregates at 1 mM measured for 5 days by CD spectrometry; details: filed as modulator, time 5.0 day
Outline: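 Aβ42 secondary structure followed by circular dichroism over 1 and 5 days, with 1 mM of each monosaccharide present. Loss of antiparallel β-sheet was scored against 25 μM Aβ42 control. Error bars SD.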

SH-SY5Y [5] = test: Cytotoxicity against human SH-SY5Y cells assessed as reduction in cell viability at 1 mM measured after 1 day by alamar blue assay; format: cell-based; details: 24 h, 1000 µM
Outline: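 SH-SY5Y neuroblastoma cells exposed to each monosaccharide (1 mM) under cell culture conditions without Aβ42. Viability screened for cytotoxicity.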

SH-SY5Y [6] = test: Neuroprotective activity against Abeta-42-induced cytotoxicity in human SH-SY5Y cells assessed as increase in cell viability at 1 mM measured upto 5 days by alamar blue assay; format: functional, cell-based; details: time day <=5
Outline: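 SH-SY5Y cells incubated with Aβ42 plus each monosaccharide (1 mM) for 5 h, 24 h and 5 days. Cell viability measured at each time.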

[7] = molecular target: Amyloid-beta precursor protein (Homo sapiens) (UniProt P05067); test: (§3) Modulation of amyloid beta (1 to 42) supramolecular organization in human SH-SY5Y cells assessed as inhibition of Abeta42-induced disruption of cell membrane by measuring reduction in Ca2+ influx at 1 mM incubated for 24 hrs by Fluo-3AM dye based scanning confocal fluorescence microscopy relative to control; details: filed as modulator
Outline: (§4)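 SH-SY5Y cells cultured 24 h with Aβ42 (25 μM) plus each monosaccharide (1 mM). Intracellular free Ca2+ imaged by fluorescence using Fluo3-AM […] as Ca2+ probes. Controls were cells cultured without Aβ42 and monosaccharide.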

[8] = molecular target: Amyloid-beta precursor protein (Homo sapiens) (UniProt P05067); test: as §3, with “[…]” for “Fluo-3AM”; details: filed as modulator; outline: as §4
[9] = molecular target: Amyloid-beta precursor protein (Homo sapiens) (UniProt P05067); test: Modulation of amyloid beta (1 to 42) supramolecular organization in human SH-SY5Y cells assessed as reduction in AChE activity at 1 mM incubated for 1 day; format: cell-based; details: filed as modulator
Outline: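 SH-SY5Y neuroblastoma cells exposed to Aβ42 with monosaccharide (1 mM); cellular AChE activity read after 1 day of incubation.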

[10] = molecular target: Amyloid-beta precursor protein (Homo sapiens) (UniProt P05067); test: Modulation of amyloid beta (1 to 42) supramolecular organization in human SH-SY5Y cells assessed as reduction in insulin resistance by measuring reduction in Abeta-42-induced IRS1 phosphorylation at Ser612 residue at 1 mM incubated for 1 hr by immunoblot analysis; format: cell-based; details: filed as modulator
Outline: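 SH-SY5Y cells cultured 1 h in medium with 10% FBS and no added insulin, with or without Aβ42 (25 μM) and each monosaccharide. IRS1 phosphorylation at S612 quantified by expression analysis. Parallel runs supplemented with 5 nM insulin.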

[11] = molecular target: Amyloid-beta precursor protein (Homo sapiens) (UniProt P05067); test: Modulation of amyloid beta (1 to 42) supramolecular organization in human SH-SY5Y cells assessed as reduction in insulin resistance by measuring increase in AKT1 phosphorylation phosphorylation at Ser473 residue at 1 mM incubated for 1 hr by immunoblot analysis; format: cell-based; details: filed as modulator
Outline: (§5)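 SH-SY5Y cells in medium with 10% FBS, no added insulin, cultured 1 h with Aβ42 (25 μM) with or without monosaccharide (1 mM); protein expression read by immunoblot.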

[12] = molecular target: Amyloid-beta precursor protein (Homo sapiens) (UniProt P05067); test: Modulation of amyloid beta (1 to 42) supramolecular organization in human SH-SY5Y cells assessed as reduction in inflammation by measuring decrease in Abeta-42-induced ANXA1 expression at 1 mM incubated for 1 hr by immunoblot analysis; format: cell-based; details: filed as modulator; outline: as §5
[13] = molecular target: Amyloid-beta precursor protein (Homo sapiens) (UniProt P05067); test: Modulation of amyloid beta (1 to 42) supramolecular organization in human SH-SY5Y cells assessed as reduction in insulin resistance by measuring reduction in Abeta-42-induced IRS1 phosphorylation at Ser612 residue at 1 mM incubated for 1 hr in presence of insulin by immunoblot analysis; format: cell-based; details: filed as modulator
Outline: (§6)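 SH-SY5Y cells in medium with 10% FBS plus 5 nM insulin, cultured 1 h with Aβ42 (25 μM) with or without monosaccharide (1 mM); protein expression read by immunoblot.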

[14] = molecular target: Amyloid-beta precursor protein (Homo sapiens) (UniProt P05067); test: Modulation of amyloid beta (1 to 42) supramolecular organization in human SH-SY5Y cells assessed as reduction in inflammation by measuring decrease in Abeta-42-induced ANXA1 expression at 1 mM incubated for 1 hr in presence of insulin by immunoblot analysis; format: cell-based; details: filed as modulator; outline: as §6
[15] = molecular target: Amyloid-beta precursor protein (Homo sapiens) (UniProt P05067); test: Modulation of human amyloid beta (1 to 42) supramolecular organization assessed as reduction in amount of cytotoxic Abeta42 oligomers at 1 mM measured for 1 to 5 days by Western blot analysis; details: filed as modulator, time 1-5 day; outline: as §2
[16] = molecular target: Amyloid-beta precursor protein (Homo sapiens) (UniProt P05067); test: Modulation of human amyloid beta (1 to 42) supramolecular organization at 0.4 mM by dynamic light scattering based analysis; details: filed as modulator
[17] = molecular target: Amyloid-beta precursor protein (Homo sapiens) (UniProt P05067); test: Modulation of human amyloid beta (1 to 42) supramolecular organization assessed as prevalence of Abeta42 fibrils with parallel beta-sheets at 1 mM incubated for 5 days by ATR-FITR analysis; details: time 5.0 day

Sequence of Amyloid-beta precursor protein (Homo sapiens) (P05067 whole entry): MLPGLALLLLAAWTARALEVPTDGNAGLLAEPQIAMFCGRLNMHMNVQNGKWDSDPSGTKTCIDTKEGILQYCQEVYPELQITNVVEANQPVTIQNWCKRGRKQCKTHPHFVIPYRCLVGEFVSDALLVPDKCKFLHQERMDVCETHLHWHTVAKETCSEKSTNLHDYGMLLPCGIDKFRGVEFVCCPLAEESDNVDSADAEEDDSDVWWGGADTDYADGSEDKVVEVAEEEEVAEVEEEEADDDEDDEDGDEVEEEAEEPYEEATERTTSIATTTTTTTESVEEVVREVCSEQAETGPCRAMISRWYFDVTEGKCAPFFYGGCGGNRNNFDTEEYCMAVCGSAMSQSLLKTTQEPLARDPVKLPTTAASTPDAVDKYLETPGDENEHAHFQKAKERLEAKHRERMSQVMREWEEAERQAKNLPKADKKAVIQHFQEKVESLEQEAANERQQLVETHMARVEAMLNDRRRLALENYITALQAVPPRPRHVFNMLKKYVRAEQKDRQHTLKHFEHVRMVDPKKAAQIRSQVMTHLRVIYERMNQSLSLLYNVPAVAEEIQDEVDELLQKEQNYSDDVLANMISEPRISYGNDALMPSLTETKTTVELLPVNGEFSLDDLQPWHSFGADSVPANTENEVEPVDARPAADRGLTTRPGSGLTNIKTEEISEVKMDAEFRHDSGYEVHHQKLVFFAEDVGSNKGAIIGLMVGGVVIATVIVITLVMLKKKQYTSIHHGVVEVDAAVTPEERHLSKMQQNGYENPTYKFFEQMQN

Row | Activity [1] | Activity [2] | Activity [10] | Activity [16] | Activity [17] | Structure (SMILES) | Activity [3] | Activity [4] | Activity (SH-SY5Y [5]) | Activity (SH-SY5Y [6]) | inhibition [7] | inhibition [8] | Activity [9] | Activity [11] | Activity [12] | Activity [13] | Activity [14] | Activity [15] | Activity ([17]; filed as modulator)
1 | Active | inactive |  | Active | inactive | N[C@@H]1[C@@H](O)[C@H](O)[C@@H](CO)O[C@H]1O |  | Active | Non-Toxic | Active |  |  |  |  |  |  |  |  | 
2 | Active | inactive | Active | Active | inactive | CC(=O)N[C@H]1C(O)O[C@H](CO)[C@@H](O)[C@@H]1O (some centres not stated) |  | Active | Non-Toxic | Active |  |  |  |  |  |  |  |  | 
3 | Active | inactive | Active | Active |  | N[C@@H]1[C@@H](O)[C@H](O)[C@@H](COP(=O)(O)O)O[C@H]1O | Active | Active | Non-Toxic | Active | Active | Active |  | Active | Active | Active | Active |  | Active

Row | Structure (SMILES) | Activity [1] | Activity [2] | Activity [10] | Activity [16] | Activity [17] | Activity [3] | Activity [4] | Activity (SH-SY5Y [5]) | Activity (SH-SY5Y [6]) | inhibition [7] | inhibition [8] | Activity [9] | Activity [11] | Activity [12] | Activity [13] | Activity [14] | Activity [15] | Activity ([17]; filed as modulator)
4 | N[C@@H]1[C@@H](O)[C@H](O)[C@@H](COS(=O)(=O)O)O[C@H]1O | Active | inactive | Active | Active |  | Active | Active | Non-Toxic | Active | 41% | 60% | Active | Active | Active | Active | Active | Active | Active
